This note sets out measurements from ChEMBL document CHEMBL1914377, “Preliminary finding on a new calcium channel entry blocker chemotype: 5,6-diamino-4-hydroxy-2-mercaptopyrimidine derivatives” (J Med Chem, 2011).

Experiment [1] relates to Aorta. In words: Vasorelaxant activity in guinea pig K+-depolarized guinea pig aortic strip assessed as inhibition of calcium-induced contraction at 5 x 10^-5 M relative to control. The note with it: Cavia porcellus. In kind it is functional.
Experiment [2] can be described thus: Cardiovascular activity in guinea pig left atrium assessed as negative inotropic activity by measuring decrease of 1 Hz-induced tension at 10^-5 M relative to control. The experiment is classed as functional. To be noted: Cavia porcellus, Cardiac atrium.
A short description of experiment [3]: Cardiovascular activity in guinea pig left atrium assessed as negative inotropic activity by measuring decrease of 1 Hz-induced tension. The experiment is classed as functional, tissue-based. To be noted: Cavia porcellus, Cardiac atrium. A digest of the protocol: (§1)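 Log concentration–response curves fitted by probit analysis (Litchfield and Wilcoxon), n = 4–7. They were not calculated when the maximum effect was below 50%.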

Experiment [4] is described as follows: Cardiovascular activity in guinea pig spontaneously beating right atrium assessed as negative chronotropic activity by measuring decrease of atrial rate at 10^-4 M relative to control. In kind it is functional. The note with it: Cavia porcellus, Cardiac atrium.
Experiment [5] can be described thus: Cardiovascular activity in guinea pig left atrium assessed as negative inotropic activity by measuring decrease of 1 Hz-induced tension at 10^-4 M relative to control. The experiment is classed as functional. To be noted: Cavia porcellus, Cardiac atrium.
The subject of experiment [6] is Aorta. The experiment can be described thus: Vasorelaxant activity in guinea pig K+-depolarized guinea pig aortic strip assessed as inhibition of calcium-induced contraction at 10^-4 M relative to control. The experiment is classed as functional. The note with it: Cavia porcellus.
Experiment [7] in a line: Cardiovascular activity in guinea pig spontaneously beating right atrium assessed as negative chronotropic activity by measuring decrease of atrial rate. The experiment is classed as functional. The note with it: Cavia porcellus, Cardiac atrium. The method in brief: as §1
The nature of experiment [8]: Vasorelaxant activity in guinea pig K+-depolarized guinea pig longitudinal smooth muscle assessed as inhibition of calcium-induced contraction. In kind it is functional, Cavia porcellus.
A short description of experiment [9]: Cardiovascular activity in guinea pig left atrium assessed as negative inotropic activity by measuring decrease of 1 Hz-induced tension in presence of adenosine A1 receptor antagonist DPCPX. In kind it is functional, tissue-based. To be noted: Cavia porcellus, Cardiac atrium. A digest of the protocol:
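Negative inotropic concentration–response determined in the presence of the A1 antagonist DPCPX at 1 μM.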

In the next experiment the test system is CHO. In words: Inhibition of L-type alpha9beta3alpha2/gamma4 calcium channel expressed in CHO cells using Ba2+ as charge carrier at 10 uM by patch clamp electrophysiological assay relative to control. The experiment is classed as cell-based. The method in brief: (§2)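 Whole-cell patch clamp with Ba2+ currents. L-type current was recorded in transfected CHO cells and T-type current in TT cells, whose only voltage-gated Ca2+ currents are T-type. The read-out was percent decrease in peak current, comparing the mean of five consecutive steady-state sweeps in control and in drug. Results are mean ± SEM, n = 5–7 cells per group.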

A further experiment relates to TT. The experiment can be described thus: Inhibition of T-type calcium channel expressed in human TT cells using Ba2+ as charge carrier at 10 uM by patch clamp electrophysiological assay relative to control. The experiment is classed as cell-based. A digest of the protocol:
as §2
(In general: In patch-clamp work, channel activity is measured electrically.)

Experiment [10] can be described thus: Vasorelaxant activity in guinea pig K+-depolarized guinea pig longitudinal smooth muscle assessed as inhibition of calcium-induced contraction at 10^-4 M relative to control. To be noted: Cavia porcellus. In kind it is functional. A digest of the protocol: (§3)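 Guinea-pig longitudinal smooth muscle depolarized with K+ (80 mM). Percent inhibition of calcium-induced contraction was measured at single concentrations of 10^-4 M, 5 × 10^-5 M or 10^-5 M. Results are mean ± SEM.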

The nature of experiment [11]: Cardiovascular activity in guinea pig spontaneously beating right atrium assessed as negative chronotropic activity by measuring decrease of atrial rate at 10^-5 M relative to control. The experiment is classed as functional. To be noted: Cavia porcellus, Cardiac atrium.
The nature of experiment [12]: Cardiovascular activity in guinea pig left atrium assessed as negative inotropic activity by measuring decrease of 1 Hz-induced tension at 5 x 10^-5 M relative to control. In kind it is functional. To be noted: Cavia porcellus, Cardiac atrium.
A short description of experiment [13]: Cardiovascular activity in guinea pig spontaneously beating right atrium assessed as negative chronotropic activity by measuring decrease of atrial rate at 5 x 10^-5 M relative to control. The experiment is classed as functional. The note with it: Cavia porcellus, Cardiac atrium.
Experiment [14] can be described thus: Vasorelaxant activity in guinea pig K+-depolarized guinea pig longitudinal smooth muscle assessed as inhibition of calcium-induced contraction at 10^-5 M relative to control. The note with it: Cavia porcellus. In kind it is functional. The method in brief: as §3
Experiment [15] is described as follows: Vasorelaxant activity in guinea pig K+-depolarized guinea pig longitudinal smooth muscle assessed as inhibition of calcium-induced contraction at 5 x 10^-5 M relative to control. The experiment is classed as functional. To be noted: Cavia porcellus. A digest of the protocol: as §3
Experiment [16] has as its system Aorta. The experiment can be described thus: Vasorelaxant activity in guinea pig K+-depolarized guinea pig aortic strip assessed as inhibition of calcium-induced contraction. In kind it is functional, tissue-based. The note with it: Cavia porcellus. A digest of the protocol: as §1
The nature of experiment [17]: Cardiovascular activity in guinea pig left atrium assessed as negative inotropic activity by measuring decrease of 1 Hz-induced tension at 5 x 10^-6 M relative to control. In kind it is functional. To be noted: Cavia porcellus, Cardiac atrium.

Molecules are shown by their SMILES.

Take `CCOc1nc(SCc2ccccc2)nc(NC(C)=O)c1N(Cc1ccccc1)Cc1ccccc1`: the inhibition at 50 µM in the experiment with Aorta [1] was determined as 20%. In addition, the inhibition at 10 µM in experiment [2] turned out to be 64%. For the same molecule, in [3], the EC50 was 0.27 µM. In [4], the inhibition at 100 µM amounted to 44%.

On to `CCn1c(SCc2ccccc2)nc(N)c(N(Cc2ccccc2)Cc2ccccc2)c1=O`, for which the figures for the inhibition at 100 µM (in experiment [5]; in the experiment on Aorta [6]; in [4]) were 56%, 7% and 63%, respectively. The 30% effect concentration (EC30) in experiment [7] was 18.1 µM. For the same molecule, the IC50 in [8] was 2.91 µM. Besides, the EC50 in experiment [9] was 0.5 µM; in [3], 0.45 µM. In addition, the inhibition in the experiment on CHO was found to be 60.7%; with TT it was 11.9%; in experiment [10] it was 94%.

In the case of `CCn1c(SCCOC)nc(NC(C)=O)c(N(CCOC)CCOC)c1=O`, the inhibition at 100 µM amounted to 81% in [5], 2% in the experiment on Aorta [6] and 2% in [4]. For the same molecule, the half-maximal inhibitory concentration (IC50) in [8] was 23.8 µM. The inhibition in the experiment on CHO came to 37%; in the experiment with TT it was 12.3%; in experiment [10], 91%. Besides, the EC50 in experiment [3] stood at 0.77 µM.

Take `CCCSc1nc(NC(C)=O)c(N(CCC)CCC)c(OCC)n1`: in the experiment on Aorta [6], the inhibition at 100 µM was 23%. For the same molecule, in experiment [11], the inhibition at 10 µM came to 2%. In addition, the inhibition at 50 µM in experiment [12] stood at 71%. Besides, the EC50 in [3] worked out at 1 µM.

Take `COCCSc1nc(N)c(N(CCOC)CCOC)c(=O)[nH]1`: the inhibition at 100 µM in the experiment on Aorta [6] stood at 10%. Besides, the values for the inhibition at 10 µM in experiment [2] and in [11] were 93% and 13%, respectively. Besides, in [3], the EC50 was found to be 0.34 µM.

For `CCn1c(SCc2ccccc2)nc(NC(C)=O)c(N(Cc2ccccc2)Cc2ccccc2)c1=O`, the inhibition at 50 µM in experiment [13] turned out to be 72%; in experiment [12], 66%. In the experiment with Aorta [6], the inhibition at 100 µM was determined as 25%. Also, the EC30 in experiment [7] is 14.1 µM. Besides, in experiment [8], the IC50 was found to be 1.48 µM. For the same molecule, the inhibition in the experiment on CHO is 58%; in experiment [14] it was 90%; in the experiment on TT, 15.2%. For the same molecule, the half-maximal effective concentration (EC50) in experiment [3] was determined as 0.29 µM.

Turning to `Nc1nc(SCc2ccccc2)[nH]c(=O)c1N(Cc1ccccc1)Cc1ccccc1`, the inhibition at 50 µM with Aorta [1] was 2%. The results for the inhibition at 100 µM in experiment [5] and in experiment [4] were 60% and 80%, respectively. In addition, in experiment [7], the EC30 stood at 8.63 µM. Besides, the EC50 in experiment [3] amounted to 3.16 µM.

Take `COCCSc1nc(NC(C)=O)c(N(CCOC)CCOC)c(=O)[nH]1`: the inhibition at 50 µM in [13] came to 6%. Moreover, the inhibition at 100 µM in [5] was determined as 90%; with Aorta [6], 2%. Besides, the EC50 in [3] turned out to be 0.96 µM.

For the molecule `CCOc1nc(SCCOC)nc(N)c1N(CCOC)CCOC`, the inhibition at 100 µM in the experiment on Aorta [6] was found to be 22%; in experiment [4], 45%. For the same molecule, the inhibition at 50 µM in experiment [12] turned out to be 79%. Also, the EC50 in [3] was 0.31 µM.

Take `CC(=O)Nc1nc(SCc2ccccc2)[nH]c(=O)c1N(Cc1ccccc1)Cc1ccccc1`: the figures for the inhibition at 100 µM (in experiment [5]; in the experiment with Aorta [6]; in experiment [4]) were 90%, 31% and 95%, respectively. Moreover, in experiment [7], the EC30 stood at 6.79 µM. For the same molecule, the EC50 in experiment [3] came out at 1.41 µM.

On to `CCOc1nc(SCCOC)nc(NC(C)=O)c1N(CCOC)CCOC`, for which the figures for the inhibition at 100 µM (with Aorta [6]; in experiment [4]) were 10% and 3%, respectively. Besides, in [2], the inhibition at 10 µM was determined as 80%. Also, the EC50 in [3] was found to be 0.62 µM.

Take `CCCSc1nc(NC(C)=O)c(N(CCC)CCC)c(=O)n1CC`: the inhibition at 50 µM in experiment [13] came to 13%; in the experiment with Aorta [1], 13%; in [12], 60%. Moreover, in experiment [8], the IC50 is 4.86 µM. Besides, the inhibition in the experiment with CHO is 56%; in [14], 72%; with TT it was 22.3%. For the same molecule, the EC50 in [3] came to 0.53 µM.

Regarding `CCCSc1nc(N)c(N(CCC)CCC)c(=O)n1CC`, the inhibition at 50 µM in experiment [13] turned out to be 22%. Also, the inhibition was determined as 93% in [15], 54% with CHO and 35.3% with TT. Besides, in the experiment on Aorta [6], the inhibition at 100 µM came out at 28%. In [2], the inhibition at 10 µM amounted to 56%. The IC50 in experiment [8] was determined as 3.39 µM. In addition, the EC50 in experiment [3] is 0.6 µM.

On to `CCCSc1nc(N)c(N(CCC)CCC)c(=O)[nH]1`, for which the inhibition at 50 µM in experiment [13] stood at 39%. Also, in experiment [15], the inhibition is 87%. Moreover, the inhibition at 100 µM in experiment [5] was determined as 87%; in the experiment with Aorta [6], 54%. The IC50 in experiment [8] was found to be 13.9 µM; in the experiment on Aorta [16] it was 14.9 µM. For the same molecule, in [3], the EC50 stood at 1.96 µM.

Take `CCCSc1nc(N)c(N(CCC)CCC)c(OCC)n1`: the inhibition at 100 µM with Aorta [6] is 16%; in experiment [4] it was 27%. In addition, the inhibition at 10 µM in [2] is 68%. In experiment [8], the 50% inhibitory concentration (IC50) is 10.7 µM. Besides, in [10], the inhibition came out at 83%. Besides, the EC50 in [3] stood at 0.15 µM.

In the case of `CCn1c(SCCOC)nc(N)c(N(CCOC)CCOC)c1=O`, the inhibition at 100 µM was 33% in the experiment with Aorta [6] and 11% in [4]. In addition, in [2], the inhibition at 10 µM amounted to 76%. The IC50 in experiment [8] is 21.5 µM. The inhibition with CHO was 52%; in the experiment with TT, 24.7%; in experiment [10], 60%. The EC50 in experiment [3] turned out to be 0.23 µM.

Regarding `CCCSc1nc(NC(C)=O)c(N(CCC)CCC)c(=O)[nH]1`, the inhibition at 100 µM in the experiment with Aorta [6] turned out to be 30%. Also, the inhibition at 10 µM in experiment [11] is 7%. Moreover, the inhibition at 5 µM in [17] turned out to be 62%. The EC50 in experiment [3] came out at 0.28 µM.

`CCOc1nc(SCc2ccccc2)nc(N)c1N(Cc1ccccc1)Cc1ccccc1`: the inhibition at 50 µM in the experiment with Aorta [1] came out at 2%. The inhibition at 100 µM in experiment [5] worked out at 62%; in experiment [4], 33%. Besides, the EC50 in experiment [3] amounted to 1.49 µM.

A word on the inhibition: it is the drop in the measured response relative to a control, in per cent. As usually defined, the EC50 is the midpoint of the concentration-response curve. As a reminder, the EC30 is the concentration needed for an effect of 30%. For orientation: IC50 means the concentration that gives 50% inhibition.
